Measurements as given in ChEMBL document CHEMBL4196017, “Design, synthesis and identification of silicon-containing HCV NS5A inhibitors with pan-genotype activity” (Eur J Med Chem, 2018).

Legend:
[1] = Protein binding in mouse plasma at 1 uM after 6 hrs by UPLC-MS/MS based equilibrium dialysis method; format: ADME, cell-free; conditions: read-out: PPB (converted)
Method in brief: (§1)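 Equilibrium dialysis: plasma (pH 7.4) preincubated 15 min at 37 °C, spiked with compound at 1 or 10 µM (0.5% DMSO final); dialysed against 100 mM phosphate buffer pH 7.4, 6 h at 37 °C, 100 rpm; donor and receiver samples analysed by UPLC-MS/MS.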

hERG (KCNH2) [2] = biological target: T1, hERG (KCNH2) (Homo sapiens, UniProt Q12809); assay: Inhibition of human ERG assessed as reduction in peak tail current at 3 uM at holding potential of -80 mV by patch clamp method relative to control
Method in brief: (§2)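 Whole-cell patch clamp, room temperature; hold -80 mV, 2 s +50 mV depolarization then 3 s -50 mV repolarization every 30 s; peak tail current referenced to initial 50 ms step to -50 mV; 3 min vehicle stabilization, then test solution until stable (<5% over ~5 sweeps) or 6 min max; mean ± SD, n = 3.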

[3] = Cmax in mouse at 10 mg/kg, ig administered as single dose by UPLC-MS/MS analysis; format: ADME, organism-based; design: dose 10 mg/kg, route intragastric; conditions: in vivo, po
Method in brief: (§3)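 Adult male mice (12 h light-dark, 22 °C, 55% humidity) fasted 12 h with free water, then given a single 10 mg/kg intragastric dose; plasma concentrations by UPLC-MS/MS; PK parameters calculated by software.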

[4] = AUC (0 to t) in mouse at 10 mg/kg, ig administered as single dose by UPLC-MS/MS analysis; format: ADME, organism-based; conditions: in vivo, po; method in brief: as §3
[5] = Protein binding in rat plasma at 10 uM after 6 hrs by UPLC-MS/MS based equilibrium dialysis method; format: ADME, cell-free; conditions: read-out: PPB (converted); method in brief: as §1
[6] = Cmax in beagle dog at 2 mg/kg, po administered as single dose by UPLC-MS/MS analysis; format: ADME, organism-based, Canis lupus familiaris; design: dose 2 mg/kg, route oral; conditions: in vivo
Cytochrome P450 2D6 = Cytochrome P450 2D6 (Homo sapiens, UniProt P10635); assay: Inhibition of CYP2D6 in human liver microsomes at 1 to 10 uM using dextromethorphan as substrate preincubated for 5 mins followed by NADPH addition measured after 30 mins by UPLC-MS/MS analysis relative to control; format: ADME; conditions: 0.5 h
[7] = Protein binding in human plasma at 1 uM after 6 hrs by UPLC-MS/MS based equilibrium dialysis method; format: ADME, cell-free; conditions: read-out: PPB (converted); method in brief: as §1
[8] = Apparent permeability from apical to basolateral side in human Caco2 cells after 90 mins by UPLC-MS/MS analysis; format: ADME, cell-based; conditions: Caco-2
Method in brief: (§4)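 Caco-2 cells on Transwell inserts grown 21-23 days to TEER ≥200 Ω cm²; rinsed with warm HBSS, preincubated 30 min at 37 °C in 2% BSA with or without inhibitor; compound in 2% BSA added apical or basolateral, 90 min at 37 °C; receiver sampled, UPLC-MS/MS; duplicate; Papp calculated.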

[9] = Cytotoxicity against HUVEC assessed as growth inhibition at 50 uM relative to control; format: cell-based; conditions: human, read-out: GI
Method in brief: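 HUVEC from healthy donors exposed to compound at 50 µM; percent inhibition reported as mean of n = 3.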

[10] = Protein binding in human plasma at 10 uM after 6 hrs by UPLC-MS/MS based equilibrium dialysis method; format: ADME, cell-free; conditions: read-out: PPB (converted); method in brief: as §1
[11] = Tmax in mouse at 10 mg/kg, ig administered as single dose by UPLC-MS/MS analysis; format: ADME, organism-based; conditions: in vivo, po; method in brief: as §3
[12] = Ratio of drug uptake in Sprague-Dawley rat liver to plasma at 10 mg/kg, ig administered as single dose measured after 24 hrs by UPLC-MS/MS analysis; format: ADME, organism-based; conditions: po
Cytochrome P450 2C19 = Cytochrome P450 2C19 (Homo sapiens, UniProt P33261); assay: Inhibition of CYP2C19 in human liver microsomes at 1 to 10 uM using (S)-mephenytoin as substrate preincubated for 5 mins followed by NADPH addition measured after 30 mins by UPLC-MS/MS analysis relative to control; format: ADME; conditions: 0.5 h
[13] = Half life in mouse at 10 mg/kg, ig administered as single dose by UPLC-MS/MS analysis; format: ADME, organism-based; conditions: in vivo, po; method in brief: as §3
[14] = Metabolic stability in rat liver microsomes assessed as parent compound remaining at 0.2 uM preincubated for 5 mins followed by NADPH addition measured up to 60 mins by UPLC-MS/MS analysis; format: ADME, microsome; conditions: read-out: Stability
Method in brief: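 Pooled mouse, rat or human liver microsomes 0.2 mg/mL with 1 mM NADPH, 5 mM MgCl2, 100 mM potassium phosphate pH 7.4 and 0.2 µM compound; 5-min preincubation at 37 °C, NADPH start, sampled at 5, 15, 30, 60 min; ice-cold acetonitrile stop; UPLC-MS/MS; percent parent remaining at 60 min.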

Cytochrome P450 2C9 = Cytochrome P450 2C9 (Homo sapiens, UniProt P11712); assay: Inhibition of CYP2C9 in human liver microsomes at 1 to 10 uM using tolbutamide as substrate preincubated for 5 mins followed by NADPH addition measured after 30 mins by UPLC-MS/MS analysis relative to control; format: ADME; conditions: 0.5 h
Cytochrome P450 3A4 = Cytochrome P450 3A4 (Homo sapiens, UniProt P08684); assay: Inhibition of CYP3A4 in human liver microsomes at 1 to 10 uM using nifedipine as substrate preincubated for 5 mins followed by NADPH addition measured after 30 mins by UPLC-MS/MS analysis relative to control; format: ADME; conditions: 0.5 h
[15] = Protein binding in dog plasma at 10 uM after 6 hrs by UPLC-MS/MS based equilibrium dialysis method; format: ADME, cell-free, Canis lupus familiaris; conditions: read-out: PPB (converted); method in brief: as §1
[16] = Efflux ratio of apparent permeability in human Caco2 cells after 90 mins by UPLC-MS/MS analysis; format: ADME, cell-based; conditions: Caco-2; method in brief: as §4
hERG (KCNH2) [17] = biological target: T1, hERG (KCNH2); assay: Inhibition of human ERG assessed as reduction in peak tail current at 10 uM at holding potential of -80 mV by patch clamp method relative to control; method in brief: as §2
[18] = Tmax in beagle dog at 2 mg/kg, po administered as single dose by UPLC-MS/MS analysis; format: ADME, organism-based, Canis lupus familiaris; conditions: in vivo
[19] = Half life in beagle dog at 2 mg/kg, po administered as single dose by UPLC-MS/MS analysis; format: ADME, organism-based, Canis lupus familiaris; conditions: in vivo
Mus musculus [20] = assay: Toxicity in ICR mouse assessed as RBC count at 150 mg/kg, po administered via gavage once daily for 14 days (reference value: 9.04 +/- 0.8 10^12/L); format: organism-based; conditions: in vivo, 336 h
Method in brief: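 ICR mice, 5 males + 5 females per group, dosed by gavage once daily at 150 mg/kg (20 ml/kg) or vehicle for 14 days; killed after the 14th dose; blood from abdominal aorta under ether anaesthesia for hematology and clinical chemistry; mean ± SD, n = 10.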

Mus musculus [21] = assay: Toxicity in ICR mouse assessed as spleen weight at 150 mg/kg, po administered via gavage once daily for 14 days (reference value: 0.355 +/- 0.1 g); format: organism-based; conditions: in vivo, 336 h
Mus musculus [22] = assay: Toxicity in ICR mouse assessed as serum creatine kinase level at 150 mg/kg, po administered via gavage once daily for 14 days (reference value: 705.78 +/- 330.84 U/L); format: organism-based; conditions: in vivo, 336 h
Mus musculus [23] = assay: Toxicity in ICR mouse assessed as monocyte level in serum at 150 mg/kg, po administered via gavage once daily for 14 days (reference value: 12.93 +/- 3.61%); format: organism-based; conditions: in vivo, 336 h
Method in brief: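 Haematology on abdominal aortic blood taken at necropsy under ether anaesthesia after 14 daily gavage doses (20 ml/kg) in ICR mice, 5 per sex per group, vehicle control. Parameters: WBC, RBC, haemoglobin, platelets, reticulocyte ratio and differential leukocyte counts; mean ± SD, n = 10.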

T1 sequence (Q12809 whole entry): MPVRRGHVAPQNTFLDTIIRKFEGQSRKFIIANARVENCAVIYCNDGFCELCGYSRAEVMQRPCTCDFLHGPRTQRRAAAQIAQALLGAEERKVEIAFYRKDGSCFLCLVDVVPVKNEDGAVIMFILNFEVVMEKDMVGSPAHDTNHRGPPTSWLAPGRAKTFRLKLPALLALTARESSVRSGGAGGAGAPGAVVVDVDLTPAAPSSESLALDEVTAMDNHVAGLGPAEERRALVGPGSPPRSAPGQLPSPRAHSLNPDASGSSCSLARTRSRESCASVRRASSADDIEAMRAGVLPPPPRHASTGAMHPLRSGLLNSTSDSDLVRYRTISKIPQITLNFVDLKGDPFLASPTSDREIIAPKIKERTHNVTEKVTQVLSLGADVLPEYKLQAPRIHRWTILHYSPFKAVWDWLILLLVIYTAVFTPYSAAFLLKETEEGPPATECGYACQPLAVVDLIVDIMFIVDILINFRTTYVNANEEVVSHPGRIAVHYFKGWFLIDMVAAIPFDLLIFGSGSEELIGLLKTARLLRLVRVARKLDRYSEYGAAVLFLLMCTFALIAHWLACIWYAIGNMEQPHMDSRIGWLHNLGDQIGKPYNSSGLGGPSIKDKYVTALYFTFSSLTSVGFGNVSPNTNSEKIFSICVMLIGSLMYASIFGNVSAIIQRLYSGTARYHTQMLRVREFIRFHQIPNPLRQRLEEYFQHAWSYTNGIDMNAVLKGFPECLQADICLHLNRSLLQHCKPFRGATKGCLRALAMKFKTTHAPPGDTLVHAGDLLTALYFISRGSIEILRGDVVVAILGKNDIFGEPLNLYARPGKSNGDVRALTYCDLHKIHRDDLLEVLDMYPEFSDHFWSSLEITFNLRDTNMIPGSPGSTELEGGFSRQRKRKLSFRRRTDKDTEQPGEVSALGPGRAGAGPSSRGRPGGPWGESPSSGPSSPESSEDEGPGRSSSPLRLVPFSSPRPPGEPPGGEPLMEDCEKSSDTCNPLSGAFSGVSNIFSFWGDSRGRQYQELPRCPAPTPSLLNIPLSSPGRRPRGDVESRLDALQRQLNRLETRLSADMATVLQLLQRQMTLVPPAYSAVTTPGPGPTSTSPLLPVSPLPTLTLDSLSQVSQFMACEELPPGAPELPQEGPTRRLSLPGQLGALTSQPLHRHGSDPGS
Sequence of Cytochrome P450 3A4 (P08684 whole entry): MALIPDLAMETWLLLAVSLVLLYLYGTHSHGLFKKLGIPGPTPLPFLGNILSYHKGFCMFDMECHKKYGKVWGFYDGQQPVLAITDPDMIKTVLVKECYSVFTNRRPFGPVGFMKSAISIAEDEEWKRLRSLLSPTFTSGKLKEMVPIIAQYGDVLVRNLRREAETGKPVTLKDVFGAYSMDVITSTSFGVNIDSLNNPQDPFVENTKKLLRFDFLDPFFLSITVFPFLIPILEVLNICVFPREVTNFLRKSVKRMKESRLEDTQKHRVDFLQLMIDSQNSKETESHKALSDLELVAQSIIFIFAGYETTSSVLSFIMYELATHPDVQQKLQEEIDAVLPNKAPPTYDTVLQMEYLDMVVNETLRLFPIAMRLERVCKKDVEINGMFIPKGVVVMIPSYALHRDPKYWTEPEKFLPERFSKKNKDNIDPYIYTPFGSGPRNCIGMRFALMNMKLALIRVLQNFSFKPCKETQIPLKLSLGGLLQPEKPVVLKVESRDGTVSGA
Sequence of Cytochrome P450 2C9 (P11712 whole entry): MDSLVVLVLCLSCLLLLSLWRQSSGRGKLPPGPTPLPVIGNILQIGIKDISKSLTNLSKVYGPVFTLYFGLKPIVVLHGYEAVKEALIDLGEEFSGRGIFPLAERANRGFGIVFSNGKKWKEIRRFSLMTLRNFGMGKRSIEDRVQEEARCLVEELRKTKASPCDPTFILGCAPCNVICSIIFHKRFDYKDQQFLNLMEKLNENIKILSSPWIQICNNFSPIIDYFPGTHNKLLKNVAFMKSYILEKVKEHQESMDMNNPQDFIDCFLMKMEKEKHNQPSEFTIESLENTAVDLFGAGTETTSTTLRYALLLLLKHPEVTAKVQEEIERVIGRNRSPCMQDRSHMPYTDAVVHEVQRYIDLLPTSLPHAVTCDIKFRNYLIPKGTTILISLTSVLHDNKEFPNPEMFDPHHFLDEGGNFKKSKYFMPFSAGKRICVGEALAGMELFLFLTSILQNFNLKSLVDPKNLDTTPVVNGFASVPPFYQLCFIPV
Sequence of Cytochrome P450 2C19 (P33261 whole entry): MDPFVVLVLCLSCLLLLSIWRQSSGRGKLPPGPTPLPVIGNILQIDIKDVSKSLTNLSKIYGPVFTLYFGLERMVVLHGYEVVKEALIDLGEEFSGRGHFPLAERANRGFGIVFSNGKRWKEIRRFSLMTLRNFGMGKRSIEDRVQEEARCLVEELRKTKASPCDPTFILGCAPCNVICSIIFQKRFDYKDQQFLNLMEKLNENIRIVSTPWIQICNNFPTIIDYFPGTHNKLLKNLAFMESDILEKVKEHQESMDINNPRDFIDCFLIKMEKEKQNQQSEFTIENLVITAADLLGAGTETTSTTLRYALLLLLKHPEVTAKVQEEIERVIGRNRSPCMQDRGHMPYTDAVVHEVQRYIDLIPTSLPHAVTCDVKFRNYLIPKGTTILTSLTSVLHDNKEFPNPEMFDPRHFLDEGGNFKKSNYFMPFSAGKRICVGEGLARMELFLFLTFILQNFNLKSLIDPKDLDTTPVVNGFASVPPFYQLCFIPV
Sequence of Cytochrome P450 2D6 (P10635 whole entry): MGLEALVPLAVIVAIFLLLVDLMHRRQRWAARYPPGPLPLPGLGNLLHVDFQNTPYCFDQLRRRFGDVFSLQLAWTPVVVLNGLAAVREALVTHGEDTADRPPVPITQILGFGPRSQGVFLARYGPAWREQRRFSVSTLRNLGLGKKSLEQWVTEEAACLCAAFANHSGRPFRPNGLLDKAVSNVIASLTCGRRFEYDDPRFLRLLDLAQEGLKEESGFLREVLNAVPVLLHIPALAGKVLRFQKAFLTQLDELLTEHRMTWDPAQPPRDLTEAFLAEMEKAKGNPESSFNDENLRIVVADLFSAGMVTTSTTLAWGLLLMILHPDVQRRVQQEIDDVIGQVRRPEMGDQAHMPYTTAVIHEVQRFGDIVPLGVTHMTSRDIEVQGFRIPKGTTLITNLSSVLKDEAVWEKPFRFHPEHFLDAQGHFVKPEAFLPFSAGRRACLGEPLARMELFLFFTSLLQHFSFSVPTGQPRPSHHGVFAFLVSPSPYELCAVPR

Structure (SMILES): COC(=O)N[C@H](C(=O)N1CCC[C@H]1C(=O)Nc1ccc([C@@H]2CC[C@@H](c3ccc(NC(=O)[C@@H]4CCCN4C(=O)[C@@H](NC(=O)OC)C(C)C)cc3)N2c2ccc(C(C)(C)C)cc2)cc1)C(C)C [OMBITASVIR]
- fraction unbound at 6 h, 1 µM [1]: 4e-05
- inhibition at 3 µM (hERG (KCNH2) [2]): 1.1%
- Cmax [3]: 583 ng/mL
- AUC(0-t) [4]: 6480 ng·h/mL
- fraction unbound at 6 h, 10 µM [5]: 1e-05
- Cmax [6]: 15.7 ng/mL
- inhibition (INH) (Cytochrome P450 2D6): Not Active
- fraction unbound at 6 h, 1 µM [7]: 3e-05
- Papp A→B at 1.5 h [8]: 0.08 ×10⁻⁶ cm/s
- inhibition at 50 µM [9]: 11.8%
- fraction unbound at 6 h, 10 µM [10]: 4e-05
- Tmax [11]: 3 h
- Kp at 24 h [12]: 22.3
- inhibition (INH) (Cytochrome P450 2C19): Not Active
- half-life [13]: 7.7 h
- remaining at 1 h, 0.2 µM [14]: 101%
- inhibition (INH) (Cytochrome P450 2C9): Not Active
- inhibition (INH) (Cytochrome P450 3A4): Not Active
- fraction unbound at 6 h, 10 µM [15]: 1e-05
- efflux ratio at 1.5 h [16]: 6.7
- inhibition at 10 µM (hERG (KCNH2) [17]): 1.8%
- Tmax [18]: 8.3 h
- half-life [19]: 11.1 h

Structure (SMILES): CC[Si](CC)(CC)c1ccc(N2[C@H](c3ccc(NC(=O)[C@@H]4CCCN4C(=O)[C@@H](NC(=O)OC)C(C)C)cc3)CC[C@H]2c2ccc(NC(=O)[C@@H]3CCCN3C(=O)[C@@H](NC(=O)OC)C(C)C)cc2)cc1
- fraction unbound at 6 h, 1 µM [1]: 8e-05
- inhibition at 3 µM (hERG (KCNH2) [2]): 6.9%
- Cmax [3]: 198 ng/mL
- AUC(0-t) [4]: 3040 ng·h/mL
- fraction unbound at 6 h, 10 µM [5]: 0.00017
- Cmax [6]: 29.2 ng/mL
- Activity (Mus musculus [20]): 9 ×10¹² /L
- inhibition (INH) (Cytochrome P450 2D6): Not Active
- fraction unbound at 6 h, 1 µM [7]: 8e-05
- Papp A→B at 1.5 h [8]: 0.07 ×10⁻⁶ cm/s
- inhibition at 50 µM [9]: 16.6%
- fraction unbound at 6 h, 10 µM [10]: 8e-05
- Tmax [11]: 3 h
- Activity (Mus musculus [21]): 0.345 g
- Kp at 24 h [12]: 31.9
- Activity (Mus musculus [22]): 953.3 U/L
- inhibition (INH) (Cytochrome P450 2C19): Not Active
- half-life [13]: 22.5 h
- remaining at 1 h, 0.2 µM [14]: 98%
- inhibition (INH) (Cytochrome P450 2C9): Not Active
- inhibition (INH) (Cytochrome P450 3A4): Not Active
- Activity (Mus musculus [23]): 12.44%
- fraction unbound at 6 h, 10 µM [15]: 6e-05
- efflux ratio at 1.5 h [16]: 0.8
- inhibition at 10 µM (hERG (KCNH2) [17]): 8.7%
- Tmax [18]: 10.5 h
- half-life [19]: 12.7 h
